Results reported in ChEMBL document CHEMBL3612006, “Novel dialkylphosphorylhydrazones: Synthesis, leishmanicidal evaluation and theoretical investigation of the proposed mechanism of action” (Eur J Med Chem, 2015).
Activity calls are given as the source filed them. The rule behind the calls is not given here.

Key:
Leishmania braziliensis [1] = test: Leishmanicidal activity against Leishmania braziliensis MHOM/BR/01/BA788 after 48 hrs; assay type: functional, organism-based; conditions: MHOM/BR/01/BA788, 48 h
In short: (§1)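 Log-phase promastigotes at 10⁵ per well in medium with 10% heat-inactivated FCS, 2 mM L-glutamine, gentamicin and 2% human urine were grown with compound at 26 °C for 48 h. Parasites were counted by automatic cell counter, with inhibition expressed as % of DMSO-treated control. Triplicates, with experiments repeated at least twice.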

Leishmania braziliensis [2] = test: Leishmanicidal activity against Leishmania braziliensis MHOM/BR/01/BA788 after 48 hrs relative to control; assay type: functional; design: concentration or dose not given beside the values; in short: as §1
Leishmania amazonensis [3] = test: Leishmanicidal activity against Leishmania amazonensis MHOM/BR/87/BA125 after 48 hrs; assay type: functional, organism-based; conditions: MHOM/BR/87/BA125, 48 h; in short: as §1
Leishmania amazonensis [4] = test: Leishmanicidal activity against Leishmania amazonensis MHOM/BR/87/BA125 after 48 hrs relative to control; assay type: functional; design: concentration or dose not given beside the values; in short: as §1
[5] = Cytotoxicity against mouse J774 cells after 48 hrs by MTT assay; assay type: cell-based; conditions: read-out: LC50
In short: (§2)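 J774 murine macrophages in DMEM with 2 mM L-glutamine, 10 mM HEPES, 10% FCS and gentamicin were seeded at 1.5 × 10⁵ cells/well and attached for 24 h at 37 °C. Cells were exposed to 1, 10 or 100 µM for 48 h, then given MTT for 1 h at 37 °C in the dark. Formazan was dissolved in DMSO and read at 540 nm. Triplicates with growth controls.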

J774 = test: Cytotoxicity against mouse J774 cells at 100 uM after 48 hrs by MTT assay; assay type: cell-based; conditions: j774, 48 h; in short: as §2
Leishmania amazonensis [6] = test: Antiamastigote activity against Leishmania amazonensis MHOM/BR/87/BA125 infected in BALB/c mouse peritoneal macrophages assessed as inhibition of infection index after 48 hrs by Giemsa staining; assay type: functional, organism-based
In short: (§3)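 Thioglycollate-elicited BALB/c peritoneal macrophages, 4 × 10⁵ per well on coverslips in DMEM with 10% FBS, adhered overnight and were infected with L. amazonensis promastigotes at 37 °C for 4 h. Free parasites were removed, then compounds were added (1, 10, 100 µM; DMSO ≤0.01%) for 48 h at 37 °C, 5% CO2. Infection index = % infected × mean amastigotes per macrophage.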

Leishmania amazonensis [7] = test: Antiamastigote activity against Leishmania amazonensis MHOM/BR/87/BA125 infected in BALB/c mouse peritoneal macrophages assessed as inhibition of infection index at 100 uM after 48 hrs by Giemsa staining; assay type: functional; conditions: MHOM/BR/87/BA125, 48 h; in short: as §3
Leishmania amazonensis [8] = test: Antiamastigote activity against Leishmania amazonensis MHOM/BR/87/BA125 infected in BALB/c mouse peritoneal macrophages assessed as decrease of number of intracellular parasites per macrophage at 1 to 100 uM after 48 hrs by Giemsa staining; assay type: functional, organism-based; in short: as §3
Leishmania amazonensis [9] = test: Antiamastigote activity against Leishmania amazonensis MHOM/BR/87/BA125 infected in BALB/c mouse peritoneal macrophages assessed as decrease of percentage of infected macrophages at 1 to 100 uM after 48 hrs by Giemsa staining; assay type: functional, organism-based; in short: as §3
Leishmania amazonensis [10] = test: Antiamastigote activity against Leishmania amazonensis MHOM/BR/87/BA125 infected in BALB/c mouse peritoneal macrophages assessed as decrease of percentage of infected macrophages at 10 to 100 uM after 48 hrs by Giemsa staining; assay type: functional, organism-based; in short: as §3
Leishmania amazonensis [11] = test: Antiamastigote activity against Leishmania amazonensis MHOM/BR/87/BA125 infected in BALB/c mouse peritoneal macrophages assessed as decrease of percentage of infected macrophages at 1 uM after 48 hrs by Giemsa staining; assay type: functional, organism-based; in short: as §3
Leishmania amazonensis [12] = test: Antiamastigote activity against Leishmania amazonensis MHOM/BR/87/BA125 infected in BALB/c mouse peritoneal macrophages assessed as decrease of percentage of infected macrophages at 100 uM after 48 hrs by Giemsa staining; assay type: functional; conditions: MHOM/BR/87/BA125, 48 h; in short: as §3
Leishmania amazonensis [13] = test: Antiamastigote activity against Leishmania amazonensis MHOM/BR/87/BA125 infected in BALB/c assessed as decrease of lesion size in ear at 30 mg/kg, po qd for 28 days measured up to 30 days; assay type: functional
In short: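 Female BALB/c mice, 6-8 weeks old, inoculated in right ear dermis with 10⁵ stationary-phase L. amazonensis promastigotes in sterile saline. From the second week post-infection, groups of 5 were dosed orally once daily for 28 days at 30 mg/kg/day in water; vehicle control received water orally. Lesion size was taken as infected minus contralateral ear thickness, measured twice weekly by digital caliper.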

Leishmania amazonensis [14] = test: Antiamastigote activity against Leishmania amazonensis MHOM/BR/87/BA125 infected in BALB/c assessed as decrease of parasite load in ear at 30 mg/kg, po qd for 28 days measured up to 30 days; assay type: functional, organism-based
In short: (§4)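 BALB/c mice (n = 5 per group) infected in the ear dermis with 10⁵ L. amazonensis promastigotes, then dosed orally with 30 mg/kg/day in water for 28 days. After treatment, infected ears and draining lymph nodes were excised, homogenized and serially diluted in Schneider medium with 10% FCS for a limiting dilution assay. Groups were compared to control by one-way ANOVA with Dunnett's test.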

Leishmania amazonensis [15] = test: Antiamastigote activity against Leishmania amazonensis MHOM/BR/87/BA125 infected in BALB/c assessed as decrease of parasite load in draining lymph nodes at 30 mg/kg, po qd for 28 days measured up to 30 days; assay type: functional, organism-based; in short: as §4

With `CC(C)COP(=O)(N/N=C/c1ccccn1)OCC(C)C` the IC50 (Leishmania braziliensis [1]) was > 100 µM, the Efficacy (Leishmania braziliensis [2]) was “inactive” and the IC50 (Leishmania amazonensis [3]) was 98.3 µM. For the same molecule, the Efficacy (Leishmania amazonensis [4]) was 40.7% and the CC50 at 48 h [5] was > 100 µM.

With `CCOP(=O)(N/N=C/c1ccncc1)OCC` the IC50 (Leishmania braziliensis [1]) was > 100 µM, the Efficacy (Leishmania braziliensis [2]) was “inactive” and the IC50 (Leishmania amazonensis [3]) was > 100 µM. The Efficacy (Leishmania amazonensis [4]) was “inactive” and the CC50 at 48 h [5] was > 100 µM.

`N=C(N)c1ccc(OCCCCCOc2ccc(C(=N)N)cc2)cc1` [PENTAMIDINE] showed an IC50 (Leishmania braziliensis [1]) of 0.06 µM, an Efficacy (Leishmania braziliensis [2]) of 95.7% and an IC50 (Leishmania amazonensis [3]) of 1.8 µM. For the same molecule, the Efficacy (Leishmania amazonensis [4]) was 93.8%, the CC50 at 48 h [5] was > 100 µM and the Activity (J774) was 28.8%.

With `CCC(C)OP(=O)(N/N=C/c1cccnc1Br)OC(C)CC` (stereo not given) the IC50 (Leishmania braziliensis [1]) was 5.2 µM, the Efficacy (Leishmania braziliensis [2]) was 80.1% and the IC50 (Leishmania amazonensis [3]) was < 0.001 µM. For the same molecule, the Efficacy (Leishmania amazonensis [4]) was 95.3%, the CC50 at 48 h [5] was > 100 µM and the inhibition (Leishmania amazonensis [6]) was “Dose-dependent effect”. For the same molecule, the inhibition at 100 µM (Leishmania amazonensis [7]) was 97.9%, the Activity (Leishmania amazonensis [8]) was “Active” and the Activity (Leishmania amazonensis [9]) was “Active”. For the same molecule, the Activity (Leishmania amazonensis [10]) was “Active”, the Activity (Leishmania amazonensis [11]) was “inactive” and the inhibition at 100 µM (Leishmania amazonensis [12]) was 82.2%. The Activity (Leishmania amazonensis [13]) was 0.0804 mm, the Activity (Leishmania amazonensis [14]) was “Active” and the Activity (Leishmania amazonensis [15]) was “Active”.

In the case of `CCC(C)OP(=O)(N/N=C/c1cncc(Br)c1)OC(C)CC` (stereo not given), the IC50 (Leishmania braziliensis [1]) is reported as 3.6 µM, the Efficacy (Leishmania braziliensis [2]) is reported as 92.2% and the IC50 (Leishmania amazonensis [3]) is reported as 26.3 µM. The Efficacy (Leishmania amazonensis [4]) was 93.8%, the CC50 at 48 h [5] was > 100 µM and the inhibition (Leishmania amazonensis [6]) was “Dose-dependent effect”. For the same molecule, the inhibition at 100 µM (Leishmania amazonensis [7]) was 99.9%, the Activity (Leishmania amazonensis [8]) was “Active” and the Activity (Leishmania amazonensis [9]) was “Active”. The Activity (Leishmania amazonensis [10]) was “Active”, the Activity (Leishmania amazonensis [11]) was “inactive” and the inhibition at 100 µM (Leishmania amazonensis [12]) was 99.3%. The Activity (Leishmania amazonensis [13]) was 0.0527 mm, the Activity (Leishmania amazonensis [14]) was “inactive” and the Activity (Leishmania amazonensis [15]) was “Active”.

For `CCOP(=O)(N/N=C/c1ccccn1)OCC` (mixture of isomers), the IC50 (Leishmania braziliensis [1]) was 7.5 µM, the Efficacy (Leishmania braziliensis [2]) was 62.1% and the IC50 (Leishmania amazonensis [3]) was > 100 µM. The Efficacy (Leishmania amazonensis [4]) was “inactive” and the CC50 at 48 h [5] was > 100 µM.

With `CCOP(=O)(N/N=C/c1cccnc1)OCC` the IC50 (Leishmania braziliensis [1]) was > 100 µM, the Efficacy (Leishmania braziliensis [2]) was “inactive” and the IC50 (Leishmania amazonensis [3]) was > 100 µM. For the same molecule, the Efficacy (Leishmania amazonensis [4]) was “inactive” and the CC50 at 48 h [5] was > 100 µM.

For `CCCCOP(=O)(N/N=C/c1cccnc1)OCCCC`, the IC50 (Leishmania braziliensis [1]) was 5.4 µM, the Efficacy (Leishmania braziliensis [2]) was 87.9% and the IC50 (Leishmania amazonensis [3]) was 53.3 µM. The Efficacy (Leishmania amazonensis [4]) was 85.6% and the CC50 at 48 h [5] was > 100 µM.

In the case of `CC(C)OP(=O)(N/N=C/c1ccccn1)OC(C)C`, the IC50 (Leishmania braziliensis [1]) is reported as 0.7 µM, the Efficacy (Leishmania braziliensis [2]) is reported as 56.3% and the IC50 (Leishmania amazonensis [3]) is reported as > 100 µM. For the same molecule, the Efficacy (Leishmania amazonensis [4]) was “inactive” and the CC50 at 48 h [5] was > 100 µM.

With `CC(C)COP(=O)(N/N=C/c1ccncc1)OCC(C)C` the IC50 (Leishmania braziliensis [1]) was 0.06 µM, the Efficacy (Leishmania braziliensis [2]) was 84.2% and the IC50 (Leishmania amazonensis [3]) was > 100 µM. The Efficacy (Leishmania amazonensis [4]) was “inactive” and the CC50 at 48 h [5] was > 100 µM.

Work on `CCCCOP(=O)(N/N=C/c1ccncc1)OCCCC` yielded an IC50 (Leishmania braziliensis [1]) of 5.1 µM, an Efficacy (Leishmania braziliensis [2]) of 77.2% and an IC50 (Leishmania amazonensis [3]) of 99.3 µM. For the same molecule, the Efficacy (Leishmania amazonensis [4]) was 45.5% and the CC50 at 48 h [5] was > 100 µM.

`CCC(C)OP(=O)(N/N=C/c1c(Cl)cncc1Cl)OC(C)CC` (stereo not given) gave an IC50 (Leishmania braziliensis [1]) of 0.03 µM, an Efficacy (Leishmania braziliensis [2]) of 74.1% and an IC50 (Leishmania amazonensis [3]) of 26 µM. For the same molecule, the Efficacy (Leishmania amazonensis [4]) was 92.4%, the CC50 at 48 h [5] was > 100 µM and the Activity (J774) was 20.5%.

For `CC(C)OP(=O)(N/N=C/c1ccncc1)OC(C)C`, the IC50 (Leishmania braziliensis [1]) was > 100 µM, the Efficacy (Leishmania braziliensis [2]) was “inactive” and the IC50 (Leishmania amazonensis [3]) was > 100 µM. The Efficacy (Leishmania amazonensis [4]) was “inactive” and the CC50 at 48 h [5] was > 100 µM.

`CCCCCCCCCCCCCCCCOP(=O)([O-])OCC[N+](C)(C)C` [MILTEFOSINE] showed an IC50 (Leishmania braziliensis [1]) of 0.7 µM, an Efficacy (Leishmania braziliensis [2]) of 84.5% and an IC50 (Leishmania amazonensis [3]) of 3.4 µM. The Efficacy (Leishmania amazonensis [4]) was 96.3%, the CC50 at 48 h [5] was > 100 µM and the inhibition at 100 µM (Leishmania amazonensis [7]) was 100%. The Activity (Leishmania amazonensis [14]) was “Active” and the Activity (Leishmania amazonensis [15]) was “Active”.

In the case of `CCCCOP(=O)(N/N=C/c1ccccn1)OCCCC` (mixture of isomers), the IC50 (Leishmania braziliensis [1]) is reported as 0.06 µM, the Efficacy (Leishmania braziliensis [2]) is reported as 76.3% and the IC50 (Leishmania amazonensis [3]) is reported as 6.2 µM. For the same molecule, the Efficacy (Leishmania amazonensis [4]) was 69.5% and the CC50 at 48 h [5] was > 100 µM.

`CC(C)COP(=O)(N/N=C/c1cccnc1)OCC(C)C` gave an IC50 (Leishmania braziliensis [1]) of 40.7 µM, an Efficacy (Leishmania braziliensis [2]) of 81.6% and an IC50 (Leishmania amazonensis [3]) of 83.3 µM. For the same molecule, the Efficacy (Leishmania amazonensis [4]) was 52.8% and the CC50 at 48 h [5] was > 100 µM.

In the case of `CC(C)OP(=O)(N/N=C/c1cccnc1)OC(C)C`, the IC50 (Leishmania braziliensis [1]) is reported as 0.4 µM, the Efficacy (Leishmania braziliensis [2]) is reported as 75.9% and the IC50 (Leishmania amazonensis [3]) is reported as > 100 µM. The Efficacy (Leishmania amazonensis [4]) was “inactive” and the CC50 at 48 h [5] was > 100 µM.
